Most compounds without a hit are left out; they make up all but 1.5% or so of the library.
Tb hexokinase – blocks Trypanosoma brucei hexokinase 1 activity. actives 0.11% (n = 220,000). recombinant TbHK1, G6PDH-coupled NADH A340. inhibition, % at 10 µM;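 active means inhibition of 50% or more in the single-dose primary screen; inactive means inhibition below 50%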
b-catenin transl – alters nuclear translocation of beta-catenin in HeLa cells; actives 0.3% (n = 190,000); AID 1665; nuclear translocation activity, % at 5 µM; immunofluorescence imaging;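 active means nuclear translocation activity above 50% at 5 µM, with a well cell count of 50 or more; inconclusive means wells under 50 cells across six images, flagged as toxic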;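 further: per-cell ratio of nuclear to cytoplasmic median beta-catenin stain intensity; plate controls were DMSO negative control for no effect and GSK-3 inhibitor IX positive control for full effect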
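Signal – beta-catenin immunofluorescence imaging with DAPI · Test system – human HeLa cell line · Dosing – 5 µM primary single dose, 0.1% DMSO, 0.02–20 µM confirmation series · Measure – % activation, nuclear-to-cytoplasmic median beta-catenin signal ratio per cell · Incubation – 24 h compound exposure at 37°C, 5% CO2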
Dynein cargo inh – blocks dynein driven cargo transport along microtubules; 3617.4 mouse cells, GR-EGFP nuclear translocation imaging; test concentration mostly 20 µM; stimulated with dexamethasone, 1 µM; stronger effect = lower value; z-score, hits read low; actives 0.47% (n = 220,000); AID 1381;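 active means plate z-score of nuclear minus cytoplasmic receptor signal below a set negative limit, without overly bright fluorescence or cell loss, cut at about -3.5 in these data, passing the limit was not always enough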;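 further: z-score of nuclear minus cytoplasmic ring GR-EGFP intensity difference per well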
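Buffer or medium: tetracycline-free induction medium containing charcoal-stripped FBS / Reagent: dexamethasone agonist, 1.0 µM final, for 30 min / Technique: automated 10x imaging of fixed Hoechst-stained cells / Times: induction 48 h, compound 1 h, agonist 30 min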
Rad51 HR inh – blocks human Rad51 in homologous recombination | hRad51 DNA strand exchange, fluorescence dequenching | inhibition, % at 10 µM | actives 0.085% (n = 200,000);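 active means inhibition above 40% at the single screening dose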;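 further: 0% = DMSO control wells and 100% = blanks with heterologous ssDNA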
Target sequence (Q06609 whole entry, looked up): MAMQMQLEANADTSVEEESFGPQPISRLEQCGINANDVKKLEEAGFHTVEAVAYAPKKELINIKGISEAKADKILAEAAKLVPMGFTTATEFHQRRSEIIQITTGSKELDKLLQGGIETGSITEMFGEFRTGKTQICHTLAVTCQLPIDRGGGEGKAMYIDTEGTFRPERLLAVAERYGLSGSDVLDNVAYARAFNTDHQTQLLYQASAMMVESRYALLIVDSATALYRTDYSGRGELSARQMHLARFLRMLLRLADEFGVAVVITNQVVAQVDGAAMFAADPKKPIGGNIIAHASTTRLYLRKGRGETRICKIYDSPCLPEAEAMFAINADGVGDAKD
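Test system: preformed human Rad51 ssDNA filaments. Compound dosing: single dose, 10 µM final compound. Incubation: filaments 15 min 37 °C, then compound 30 min. Technique: FRET fluorescence dequenching, excitation 485 nm, emission 520 nm. Read-out basis: percent inhibition from fluorescence, normalised to plate control and blank means. Benchmarks: plate controls and plate blanks.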
MT stabilizer – stabilizes microtubules in HeLa cells. HeLa tubulin immunostaining HCS, 24 h; share of cells brighter than vehicle mean+2SD. % tubulin-high responders, % at 10 µM. actives 0.83% (n = 200,000);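 active means plate Z-score above 3 for both tubulin-high and condensed-nucleus cell shares, with cell loss under 80%, at 10 µM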;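 further: anti alpha tubulin signal scored within the nucleus-defined area of each cell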
Dynein confirm – dynein cargo transport inhibition, confirmation; actives 69% (n = 1,000); AID 463116; shares compounds with Dynein cargo inh; calls only at 20 µM; 3617.4 GR-EGFP nuclear translocation imaging, dexamethasone-induced;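 active means inhibition of receptor movement into the nucleus at or above a set limit in both runs, with normal cell brightness and cell count; inconclusive means limit reached in only one run, brightness and count normal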;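 further: dexamethasone at 1 µM final in well for 30 min; nuclear minus cytoplasmic GR-EGFP mean intensity difference in channel 2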
G6PDH counter – Leuconostoc glucose-6-phosphate dehydrogenase inhibition, counter-screen; shares compounds with Tb hexokinase; purified G6PDH, NADH absorbance, 1 h; inhibition, % at 10 µM; actives 7% (n = 210);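 active means at least 50% inhibition in the glucose-6-phosphate dehydrogenase coupled counterscreen; inconclusive means no clear call, values can overlap the other calls; inactive means inhibition below 50%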
TbHK1 confirm – T. brucei hexokinase 1 inhibition, rescreen. AID 2560. shares compounds with Tb hexokinase. inhibition, % at 10 µM. recombinant TbHK1, G6PDH-coupled NADH A340 absorbance. actives 10% (n = 210);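 active means inhibition of at least 50% in both of the two screening runs; inconclusive means at least 50% in one run, below 50% in the other; inactive means inhibition below 50% in both runs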;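 further: 0% and 100% set by the maximum and minimum signal control wells on each plate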
An asterisk follows results filed as active; i = inactive; ? = inconclusive; nt = no result given; + = active, no number.

SMILES	Tb hexokinase	b-catenin transl	Dynein cargo inh	Rad51 HR inh	MT stabilizer	Dynein confirm	others
O=C1/C(=C/c2ccc(N3CCCC3)cc2)NC(=S)N1C1CC1	-9	-6	-5	5	2	+
COc1ccccc1-c1nn2c(-c3ccc(C(C)(C)C)cc3)nnc2s1	nt	-6	nt	nt	nt	nt
CN(c1ccccc1)c1ccc(/C=C/[N+](=O)[O-])cc1	1	-2	-3.6*	-41	3	i
Cc1ccccc1C(=O)/C(C#N)=N/Nc1c(C)n(C)n(-c2ccccc2)c1=O	53*	3	-0.13	nt	3	nt	G6PDH counter=-81;TbHK1 confirm=-62
Cc1ccc(NCc2cccnc2)cc1	-8	nt	-0.9	-10	1	nt
O=C(O)c1ccccc1C(=O)c1cccs1	3	-6	1.7	9	4	nt
COc1ccc(CNC(=O)C2CCCN2S(=O)(=O)c2ccc(Cl)cc2)cc1 (stereo unspecified)	4	-2	2.1	8	4	nt
Cc1cc(C)c(S(=O)(=O)NCc2cn3c(C)csc3n2)c(C)c1	2	2	0.065	-6	2	nt
CCc1ccccc1NC(=O)c1cnc2n(c1=O)CCS2	-18	2	-0.74	7	4	nt
Cc1nn(-c2ccccc2)c(Cl)c1CN(C(=O)CCl)c1ccc(Cl)cc1	-3	-2	-3.9*	-2	3	+
Cc1ccc(N2C(=O)C(F)(F)C2c2ccccc2)cc1 (stereo unspecified)	5	-1	0.67	3	4	nt
Cc1cccc(-n2ncc3c(NCc4ccccc4)ncnc32)c1	5	-1	-0.043	-6	6	nt
Cc1cccc(CSc2ncnc3nc[nH]c23)c1	10	-2	0.46	0	3	nt
CC(=O)Nc1ccc(NC(=O)C2CC(=O)N(c3cccc(C)c3C)C2)cc1 (stereo unspecified)	51*	-2	-0.75	-22	5	nt	G6PDH counter=-7;TbHK1 confirm=-1
CCCCCCC(=O)N(O)C1CC(=O)N(c2ccc(Cl)cc2)C1=O (stereo unspecified)	0	-1	-5.1*	-3	nt	+
CCOC(=O)c1c(C)[nH]c(C(=O)COC(=O)c2oc3ccc(OC)cc3c2C)c1C	4	-1	0.99	11	5	nt
Cc1cccc(N2CCN(C(=O)N3CCCCC3)CC2)c1C	-1	2	-0.11	1	3	nt
NC(=S)c1cc2ccc(O)cc2oc1=O	85*	0	-0.54	nt	2	nt	G6PDH counter=109*;TbHK1 confirm=80*
Cc1nc(NC(=O)c2ccc(F)cc2)sc1C(=O)Nc1ccc2c(c1)CCC2	-11	nt	0.04	0	1	nt
COc1ccc(OC)c(CCNC(=O)Cn2sc3nc(C)cc(C)c3c2=O)c1	-2	-6	-4.1*	-4	5	+
CC(C)c1nc2sc3c(SCC(=O)NCc4ccco4)ncnc3c2c2c1CCC2	-6	16	-1.3	-4	3	nt
CCN(CC)c1ccc2cc(-c3nc4ccccc4[nH]3)c(=O)oc2c1	68*	1	-5.2*	i	18	+	G6PDH counter=111*;TbHK1 confirm=84*
C=CCn1c(SCc2nc3ccccc3c(=O)[nH]2)nc2ccccc2c1=O	19	3	0.037	-3	3	nt
Cc1nc(S(=O)(=O)N2CCOCC2)c(C#N)c(C)c1Cl	55*	nt	-1.3	-3	5	nt	G6PDH counter=-8;TbHK1 confirm=-5
Cc1ccsc1C(=O)N1CC(=O)Nc2ccccc21	-5	0	0.3	-1	21	nt
SMILES	Tb hexokinase	b-catenin transl	Dynein cargo inh	Rad51 HR inh	MT stabilizer	Dynein confirm	others
CC(=O)NC(CC(=O)N(C)Cc1cccc(Cl)c1Cl)c1ccccc1 (stereo unspecified)	-5	2	0.61	19	3	nt
Nc1c(C(=O)N/N=C/c2ccc(F)cc2)oc2nc(-c3ccccc3)cc(-c3ccco3)c12	-55	1	-4.1	-42	nt	i
CSc1nnc(-c2ccccc2)o1	55*	-6	-0.79	0	7	nt	G6PDH counter=-4;TbHK1 confirm=2
Cc1nc2ccc(NC(=O)N3CCOCC3)cc2s1	-5	-2	-0.082	1	2	nt
COc1ccc(-n2nnnc2/C=C/Nc2cc(C(F)(F)F)ccc2OC)cc1	-27	1	0.11	5	nt	nt
CCCn1nc(-c2ccccc2)c2nc3ccccc3nc21	-9	-7	-4.5	-99	8	i
CCn1c(C)c(CS(=O)(=O)c2ccccc2)[nH]c1=O	0	0	-5.6*	1	3	+
O=C(Cn1sc2ccccc2c1=O)NC12CC3CC(CC(C3)C1)C2	66*	-3	-5.1*	0	2	i	G6PDH counter=-14;TbHK1 confirm=85*
c1ccc2c(c1)N1CCCN=C1N2CCN1CCCCC1	4	1	-0.3	1	3	nt
CC(=O)n1cc(N(C(=O)CCl)c2ccc([N+](=O)[O-])cc2)c2ccccc21	-21	2	-5*	14	nt	+
Cc1ccc(S(=O)(=O)c2nc(-c3ccc(F)cc3)oc2SCC(N)=O)cc1	1	3	0.023	5	8	nt
c1ccc(-c2nnc(-c3ccccc3)o2)cc1	5	2	0.28	-12	2	nt
Nc1nc(Sc2c([N+](=O)[O-])cc(C(F)(F)F)cc2[N+](=O)[O-])n[nH]1	-16	-3	-7.1*	3	nt	+
Cc1ccc(N=Nc2ccc(O)c3ncccc23)cc1C	-5	0	-0.78	-3	11	nt
CCOc1cc(CNCCc2ccc(S(N)(=O)=O)cc2)ccc1OCC(=O)NC1CCCCC1	13	-4	-0.59	-4	1	nt
O=C(/C=C/Nc1ccccc1C(F)(F)F)c1ccco1	-9	1	0.19	15	2	nt
CCOC(=O)c1cnc2c(F)ccc(F)c2c1Sc1ccccc1	-6	1	-4*	5	nt	+
CCc1cc(=O)oc2cc3occ(C)c3cc12	-8	2	-0.49	8	3	nt

High-throughput results from PubChem BioAssay.
